Source: ChEMBL document CHEMBL4261484, “Design, synthesis and anticonvulsant-analgesic activity of new N-[(phenoxy)alkyl]- and N-[(phenoxy)ethoxyethyl]aminoalkanols” (Medchemcomm, 2017)
The source made the active and inactive calls.

Key:
Mus musculus [1] = assay: Anticonvulsant activity in mouse assessed as protection against maximal electroshock-induced seizures at 100 mg/kg, ip; type: functional, organism-based
Method in brief: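 Mice dosed ip; maximal seizures induced by auricular electroshock (25 mA, 500 V, 50 Hz, 0.2 s). Endpoint: hind-limb tonic extension; animals without it scored protected. Read-out is number protected over number tested.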

Mus musculus [2] = assay: Toxicity in mouse at 100 mg/kg, ip measured during maximal electroshock seizure test; type: organism-based; conditions: in vivo
Mus musculus [3] = assay: Toxicity in mouse at 30 mg/kg, ip measured during maximal electroshock seizure test; type: organism-based; conditions: in vivo
Mus musculus [4] = assay: Toxicity in mouse at 25 mg/kg, ip measured during maximal electroshock seizure test; type: organism-based; conditions: in vivo
Mus musculus [5] = assay: Anticonvulsant activity in ip dosed mouse assessed as protection against maximal electroshock-induced seizures; type: functional
Method in brief: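 Mice were dosed ip. Maximal seizures were induced by auricular electrodes (25 mA, 500 V, 50 Hz, 0.2 s). Absence of hind-limb tonic extension counted as protection. […] Motor impairment was scored on a 10 rpm rotarod, giving TD50 the same way.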

[6] = Neurotoxicity in ip dosed mouse assessed as motor impairment measured for one min by rotarod test; type: toxicity, organism-based; conditions: in vivo
Method in brief: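 Mice trained on an accelerating rotarod, then tested at least 24 h later after ip pretreatment, on a rod turning at 10 rpm. Neurotoxicity was scored as failure to stay on the rod for one minute. Read-out is mice impaired over mice tested.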

[7] = Protection index, ratio of TD50 for neurotoxicity in ip dosed mouse by rotarod test to ED50 for anticonvulsant activity in mouse by maximal electroshock seizure test; type: toxicity, organism-based; conditions: in vivo, read-out: Ratio TD50/ED50
Mus musculus [8] = assay: Anticonvulsant activity in mouse assessed as current strength required to induce tonic hind-limb extension in 50% of the animals at 10 mg/kg, ip by maximal electroshock seizure threshold test (reference value: 6.05 to 8.13 mA); type: functional
Mus musculus [9] = assay: Anticonvulsant activity in mouse assessed as increase in electroconvulsive threshold at 10 mg/kg, ip by maximal electroshock seizure threshold test relative to control; type: functional
Mus musculus [10] = assay: Anticonvulsant activity in mouse assessed as protection against subcutaneous pentylenetetrazole-induced seizures by measuring latency time of tonic seizures at 100 mg/kg, ip measured for 30 mins post pentylenetetrazole challenge at 0.5 hrs after compound dosing (reference value: 562.8 to 614.9 secs); type: functional
Mus musculus [11] = assay: Anticonvulsant activity in mouse assessed as protection against subcutaneous pentylenetetrazole-induced seizures by measuring latency time of tonic seizures at 30 mg/kg, ip measured for 30 mins post pentylenetetrazole challenge at 0.5 hrs after compound dosing (reference value: 562.8 to 614.9 secs); type: functional
Mus musculus [12] = assay: Anticonvulsant activity in mouse assessed as protection against subcutaneous pentylenetetrazole-induced seizures at 100 mg/kg, ip measured for 30 mins post pentylenetetrazole challenge at 0.5 hrs after compound dosing relative to control; type: functional
Mus musculus [13] = assay: Anticonvulsant activity in mouse assessed as protection against subcutaneous pentylenetetrazole-induced seizures at 30 mg/kg, ip measured for 30 mins post pentylenetetrazole challenge at 0.5 hrs after compound dosing relative to control; type: functional
Mus musculus [14] = assay: Analgesic activity in mouse assessed as time of paw licking during phase 1 at 27 mg/kg, ip measured for 5 mins by formalin test (reference value: 43.89 +/- 6.64 secs); type: functional
Method in brief: (§1)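 Formalin test in mice: 20 μL of 5% formalin injected intraplantarly into the right hind paw. Each mouse was observed alone in a glass beaker for 30 min. Time (s) spent licking or biting the injected paw was recorded at 0–5 min (acute phase) and 15–30 min (inflammatory phase).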

Mus musculus [15] = assay: Analgesic activity in mouse assessed as decrease in time of paw licking during phase 2 at 27 mg/kg, ip measured for 15 to 30 mins by formalin test relative to control; type: functional; parameters: scale not given: the % may be the effect or the level left; method in brief: as §1
Mus musculus [16] = assay: Toxicity in mouse assessed as effect on spontaneous activity at 27 mg/kg, ip measured for 30 mins by photoresistor actometer relative to control; type: organism-based; conditions: in vivo, 0.5 h
Method in brief: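 Mice dosed ip; locomotor activity by photoresistor actometers counting light-beam interruptions. Each mouse was habituated 30 min in a cage, then crossings were counted over a 30 min session. Data are mean ± SEM and % change vs control; unpaired t test.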

Mus musculus [17] = assay: Neurotoxicity in mouse assessed as motor impairment by measuring time of escaping from chimney at 27 mg/kg, ip measured for 60 secs (reference value: 8.87 +/- 1.79 secs); type: toxicity, organism-based; conditions: in vivo, 1 min
Method in brief: (§2)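 Mice dosed ip; trained, selected animals placed in a horizontal tube 25 cm long and 2.5 cm in diameter, then tube reversed so mice must climb out backward. Read-outs: escape time (s) ± SEM and % animals losing coordination versus control. Unpaired t test.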

Mus musculus [18] = assay: Neurotoxicity in mouse assessed as motor impairment by measuring loss of coordination at 27 mg/kg, ip measured for 60 secs by chimney test relative to control; type: toxicity, organism-based; conditions: in vivo, 1 min; method in brief: as §2
HepG2 [19] = assay: Cytotoxicity against human HepG2 cells assessed as effect on cell viability at 10 to 250 uM after 24 hrs by MTT assay; type: cell-based; conditions: hepg2, 24 h
Method in brief: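 HepG2 cells grown in MEM with 10% FBS (37 °C, 5% CO2) and seeded at 1 × 10^4. After overnight culture, exposed to 10–250 μM for 24 h. MTT for 3 h, formazan dissolved, OD 570 nm. Viability is % of control ± SEM from three independent experiments.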

HepG2 [20] = assay: Cytotoxicity against human HepG2 cells assessed as effect on cell viability at 10 to 250 uM after 24 hrs by neutral red assay; type: cell-based; conditions: hepg2, 24 h
Method in brief: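 HepG2 cells seeded at 5 × 10^4 per well, then after 24 h given medium with 10–250 μM for 24 h. Viability by neutral red staining, OD 570 nm. Results are % of control ± SEM, three independent experiments.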

[21] = Cytotoxicity against mouse CRL-2541 cells assessed as effect on cell viability at 10 to 250 uM after 24 hrs by MTT assay; type: cell-based

Cc1ccc(OCCOCCNC(C)CO)c(C)c1 (racemic)
Activity (Mus musculus [1]): Active
Activity (Mus musculus [2]): Non-Toxic
Activity (Mus musculus [3]): Non-Toxic
Activity (Mus musculus [4]): Non-Toxic
ED50 (Mus musculus [5]): 27.1 mg/kg
TD50 at 1 min [6]: 109 mg/kg
selectivity ratio [7]: 4.02
Activity (Mus musculus [8]): 6.76 mA
Activity (Mus musculus [9]): inactive
Time (Mus musculus [10]): 1269 s
Time (Mus musculus [11]): 575.8 s
Activity (Mus musculus [12]): 117.23%
Activity (Mus musculus [13]): 2.31%
Time (Mus musculus [14]): 67.25 s
Activity (Mus musculus [15]): 83.41%
Activity (Mus musculus [16]): 68.92%
Time (Mus musculus [17]): 6 s
Activity (Mus musculus [18]): 0%
Activity (HepG2 [19]): Non-Toxic
Activity (HepG2 [20]): Non-Toxic
Activity [21]: Non-Toxic
